This sample holds only a part of the variants without activity.
B1: tRNA (parent)
chain: GUUCCGUUGGCGUAAUGGUAACGCGUCUCCCUCCUAAGGAGAAGACUGCGGGUUCGAGUCCCGUACGGAACG

Variants of: B1
Assay: yeast fitness relative to wild type (ratio to wild type); higher = fitter; tRNA-Arg(CCU), competitive growth, 37 C, YPD
Method in brief: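 For this measurement, the tRNA-Arg(CCU) gene was varied by chemical synthesis at a 3% per-site mutation rate across 69 sites, and each variant was placed at the native genomic locus in Saccharomyces cerevisiae. The pooled strains went through a 24-hour competition in YPD at 37°C in six parallel replicates, with amplicons from start and end populations read by 100-nucleotide paired-end sequencing. Darwinian fitness relative to wild type followed from the change in each genotype's frequency. Genotypes needed ≥ 100 starting reads, and estimates < 0.5 were set to 0.5.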

Variant | yeast fitness
GUUCCGUUGGCGUAAUGGUAACGCGUCUCCCUCCUAAGGAGAAGACUCCGCGUUCGAGUCCCGUACGGAACG | 0.591
GUUCCGUUGGCGUAAUGGUAACGCGUCUCCCUCCUAAGGAGAAGACUACGGGUUCGAGUGCCGUUCGGAACG | ≤ 0.5
GUUCCGUUGGCGUAAUGGUAACGCGUCUCCCUCCUAAGGAGAAGACUGAGGGUUCGAGUCCCGUACGGACCG | 0.743
GUUCCGUUGGCGUAAUGGUAACGCGUCUCCCUCCUAAGGAGAAGACUAGGGGUUCGAGUCCCGUACGGAACG | 1.05
GUUCCGUUGGCGUAAUGGUAACGCGUCUCCCUCCUAAGGAGAAGACUGGGGGUUCGCGUCCCGUACGGAGCG | 0.552
GUUCCGUUGGCGUAAUGGUAACGCGUCUCCCUCCUAAGGAGAAGACCGCAGGUUCGAGUCCCGUACGCAACG | 0.539
GUUCCGUUGGCGUAAUGGUAACGCGUCUCCCUCCUAAGGAGAAGACUACGGGUGCGAGUCCCGUACGGAACG | 0.686
GUUCCGUUGGCGUAAUGGUAACGCGUCUCCCUCCUAAGGAGAAGACUGAGGGUUCGAGUCCCGUCCGGAACG | 0.686
GUUCCGUUGGCGUAAUGGUAACGCGUCUCCCUCCUAAGGAGAAGACUGAGGGUUUGAGUCCCGUACGGAACG | 0.606
GUUCCGUUGGCGUAAUGGUAACGCGUCUCCCUCCUAAGGAGAAGACUCCGGGUUCGGGUCCCGUACGGAACG | 0.705
GUUCCGUUGGCGUAAUGGUAACGCGUCUCCCUCCUAAGGAGAAGACUCCGGGUUCGUGUCCCGUACGGAACG | 0.622
GUUCCGUUGGCGUAAUGGUAACGCGUCUCCCUCCUAAGGAGAAGACUCCGGGUUCGAGUCCCGGACGGAACG | 0.714
GUUCCGUUGGCGUAAUGGUAACGCGUCUCCCUCCUAAGGAGAAGACUGAGGGUUCGAGUCCCGUUCAGAACG | 0.529
GUUCCGUUGGCGUAAUGGUAACGCGUCUCCCUCCUAAGGAGAAGACUCUGGGUUUGAGUCCCGUACGGAACG | 0.663
GUUCCGUUGGCGUAAUGGUAACGCGUCUCCCUCCUAAGGAGAAGACGGCGGGUUCGAGUCCCGUACGCAACG | 0.563
GUUCCGUUGGCGUAAUGGUAACGCGUCUCCCUCCUAAGGAGAAGACUACGGAUUCGAGUCCCGUACGGAACG | 0.976
GUUCCGUUGGCGUAAUGGUAACGCGUCUCCCUCCUAAGGAGAAGACCGCGGGUUCGAUUCCCGUUCGGAACG | 0.511
GUUCCGUUGGCGUAAUGGUAACGCGUCUCCCUCCUAAGGAGAAGACUCCGGCUUCGCAUCCCGUAUGGAACG | ≤ 0.5
GUUCCGUUGGCGUAAUGGUAACGCGUCUCCCUCCUAAGGAGAAGACUAGGGGUUCGAGUGCCGUACGGAACG | 0.576
GUUCCGUUGGCGUAAUGGUAACGCGUCUCCCUCCUAAGGAGAAGACUAUGGGUUCGAGUCCUGUACGGUACG | 0.553
GUUCCGUUGGCGUAAUGGUAACGCGUCUCCCUCCUAAGGAGAAGACUACGCGUUCGAGUCGCGUACGGAACG | 1.02
GUUCCGUUGGCGUAAUGGUAACGCGUCUCCCUCCUAAGGAGAAGACUACGGGGUCGAGUCCCGUACGGAACG | 0.599
GUUCCGUUGGCGUAAUGGUAACGCGUCUCCCUCCUAAGGAGAAGACUCCGGGUGUGAGUCCCGUACGGAACG | ≤ 0.5
GUUCCGUUGGCGUAAUGGUAACGCGUCUCCCUCCUAAGGAGAAGACUCCGGCUUUGAGUCCCGUACGGAACG | ≤ 0.5
GUUCCGUUGGCGUAAUGGUAACGCGUCUCCCUCCUAAGGAGAAGACCGCGGAUUCGAGUCCCGUACGGAACG | 0.724

Variant | yeast fitness
GUUCCGUUGGCGUAAUGGUAACGCGUCUCCCUCCUAAGGAGAAGACUGGCGGUUCGAGUCCUGUACGGAACG | 0.539
GUUCCGUUGGCGUAAUGGUAACGCGUCUCCCUCCUAAGGAGAAGACGGCGGGUACGAAUCCCGUACGGAACG | ≤ 0.5
GUUCCGUUGGCGUAAUGGUAACGCGUCUCCCUCCUAAGGAGAAGACGGAGGGUUCGAGUCCCGUACGGUACG | 0.573
GUUCCGUUGGCGUAAUGGUAACGCGUCUCCCUCCUAAGGAGAAGACUACGGGUUCGAGUCCGGUAAGGAACG | ≤ 0.5
GUUCCGUUGGCGUAAUGGUAACGCGUCUCCCUCCUAAGGAGAAGACUACGGGUUCGAGUCUCGUCCGGAACG | ≤ 0.5
GUUCCGUUGGCGUAAUGGUAACGCGUCUCCCUCCUAAGGAGAAGACCGCGGGUUCGAGUCCCGUAAGGAACG | 0.775
GUUCCGUUGGCGUAAUGGUAACGCGUCUCCCUCCUAAGGAGAAGACUAAGGGUUCGAGUCCCGUACUGAACG | 0.572
GUUCCGUUGGCGUAAUGGUAACGCGUCUCCCUCCUAAGGAGAAGACUACGGGUUCGAGUCGUGUACGGAACG | ≤ 0.5
GUUCCGUUGGCGUAAUGGUAACGCGUCUCCCUCCUAAGGAGAAGACUACGGGUUCGAGUCCCGUUCGGAACG | 1.02
GUUCCGUUGGCGUAAUGGUAACGCGUCUCCCUCCUAAGGAGAAGACUGAGGGUUCGAGUGCCGUACGGACCG | ≤ 0.5
GUUCCGUUGGCGUAAUGGUAACGCGUCUCCCUCCUAAGGAGAAGACUGAGGGUUCGAGUACCGUACGGAACG | 0.52
GUUCCGUUGGCGUAAUGGUAACGCGUCUCCCUCCUAAGGAGAAGACUAUGGGUUCGAGUCCCCUACGGAACG | 0.633
GUUCCGUUGGCGUAAUGGUAACGCGUCUCCCUCCUAAGGAGAAGACUCUGGGUUCGAGUCCCGUACGGAACG | 0.787
GUUCCGUUGGCGUAAUGGUAACGCGUCUCCCUCCUAAGGAGAAGACCGCGGGUUCGAGCCCCGUACGGAACG | 0.926
GUUCCGUUGGCGUAAUGGUAACGCGUCUCCCUCCUAAGGAGAAGACUACGGGUUCUAAUCCCGUACGGAACG | ≤ 0.5
GUUCCGUUGGCGUAAUGGUAACGCGUCUCCCUCCUAAGGAGAAGACCGCGGGCUCGAGUCCCGUACGGAACG | 0.795
GUUCCGUUGGCGUAAUGGUAACGCGUCUCCCUCCUAAGGAGAAGACUCAGGGAUCAACUCCCGUACGCAACG | ≤ 0.5
GUUCCGUUGGCGUAAUGGUAACGCGUCUCCCUCCUAAGGAGAAGACCGCGGGUUCGACUCCCGUACGGAACG | 0.971
GUUCCGUUGGCGUAAUGGUAACGCGUCUCCCUCCUAAGGAGAAGACUGAGAGUUAGAGUACCGUACGGAACG | ≤ 0.5
GUUCCGUUGGCGUAAUGGUAACGCGUCUCCCUCCUAAGGAGAAGACUCCGGGUUCGAGUCCCAUGCGGAACG | 0.71
GUUCCGUUGGCGUAAUGGUAACGCGUCUCCCUCCUAAGGAGAAGACUCCGGGUUCGAGUCUCGUACGGAACG | 0.733
GUUCCGUUGGCGUAAUGGUAACGCGUCUCCCUCCUAAGGAGAAGACUACGGGUUCGAGUCCGGUACGGAACG | 0.951
GUUCCGUUGGCGUAAUGGUAACGCGUCUCCCUCCUAAGGAGAAGACUGAGGGUUCGAGUCCCCUACGGGACG | ≤ 0.5
GUUCCGUUGGCGUAAUGGUAACGCGUCUCCCUCCUAAGGAGAAGACUGAGGGUUCGAGUCUGGUACGGAACG | ≤ 0.5
GUUCCGUUGGCGUAAUGGUAACGCGUCUCCCUCCUAAGGAGAAGACUGAGGGUUCAUGUCCCGUACGGAACG | ≤ 0.5

Variant | yeast fitness
GUUCCGUUGGCGUAAUGGUAACGCGUCUCCCUCCUAAGGAGAAGACUACGGGUUCGAGUCCCGUACGAAACG | 0.998
GUUCCGUUGGCGUAAUGGUAACGCGUCUCCCUCCUAAGGAGAAGACUACGGGUUCGAGUCCCGUACGGUACG | 0.961
GUUCCGUUGGCGUAAUGGUAACGCGUCUCCCUCCUAAGGAGAAGACUACGGGUUCGCGUCCCGUACGGAACG | 0.643
GUUCCGUUGGCGUAAUGGUAACGCGUCUCCCUCCUAAGGAGAAGACUCCGGGUUCGAGUCCCGUACCGAACG | 0.563
GUUCCGUUGGCGUAAUGGUAACGCGUCUCCCUCCUAAGGAGAAGACUCCGGGUUCGAGUCCCCUACGGACCG | ≤ 0.5
GUUCCGUUGGCGUAAUGGUAACGCGUCUCCCUCCUAAGGAGAAGACUGAGGGUUCGAGUUCCGUACGCAACG | ≤ 0.5
GUUCCGUUGGCGUAAUGGUAACGCGUCUCCCUCCUAAGGAGAAGACUACGGGUUUGAGUCCCGUACGGAACG | 0.661
GUUCCGUUGGCGUAAUGGUAACGCGUCUCCCUCCUAAGGAGAAGACUGGGGGUUCGAGUUCUGAACGGAACG | ≤ 0.5
GUUCCGUUGGCGUAAUGGUAACGCGUCUCCCUCCUAAGGAGAAGACCGCGGGUUCGAGUCCGGUCCGGAACG | ≤ 0.5
GUUCCGUUGGCGUAAUGGUAACGCGUCUCCCUCCUAAGGAGAAGACUGGGGGUUAGAGUCCCGUACGGAACG | 0.619
GUUCCGUUGGCGUAAUGGUAACGCGUCUCCCUCCUAAGGAGAAGACUCCGGGUUCGAGUCCCGUACGGACCG | 0.784
GUUCCGUUGGCGUAAUGGUAACGCGUCUCCCUCCUAAGGAGAAGACUCCGGGUUCGAGUCCCGUACGGAGCG | 0.901
GUUCCGUUGGCGUAAUGGUAACGCGUCUCCCUCCUAAGGAGAAGACUGAGGCUUCGAGUCCCGUACGGAACG | 0.527
GUUCCGUUGGCGUAAUGGUAACGCGUCUCCCUCCUAAGGAGAAGACUGACGGUUCGAGUCCCGUACGGAACG | 0.572
GUUCCGUUGGCGUAAUGGUAACGCGUCUCCCUCCUAAGGAGAAGACCACGGGUUCGAGUCCCGUACGGAACG | 0.96
GUUCCGUUGGCGUAAUGGUAACGCGUCUCCCUCCUAAGGAGAAGACUGGGGGUUCGAGUCCCGUAAGGAACG | 0.654
GUUCCGUUGGCGUAAUGGUAACGCGUCUCCCUCCUAAGGAGAAGACUACGGCUUCGAGUCCCGUACCGAACG | ≤ 0.5
GUUCCGUUGGCGUAAUGGUAACGCGUCUCCCUCCUAAGGAGAAGACUGAGGGUUCGUGUCCCGUACGGAACG | 0.55
GUUCCGUUGGCGUAAUGGUAACGCGUCUCCCUCCUAAGGAGAAGACUGAGGGUUCGAGUCCCGUACUGAACG | 0.746
GUUCCGUUGGCGUAAUGGUAACGCGUCUCCCUCCUAAGGAGAAGACUACGGGUUUGAGUCCCGUACGGAGCG | ≤ 0.5
GUUCCGUUGGCGUAAUGGUAACGCGUCUCCCUCCUAAGGAGAAGACUCCGGGUUCGAGUCCAGUACGGAACG | 0.771
GUUCCGUUGGCGUAAUGGUAACGCGUCUCCCUCCUAAGGAGAAGACUCCGGGUUCGAGUCCCGUACGCAACG | 0.789
GUUCCGUUGGCGUAAUGGUAACGCGUCUCCCUCCUAAGGAGAAGACUCCGGGUUCGAGUCCCGUACGUAACG | 0.771
GUUCCGUUGGCGUAAUGGUAACGCGUCUCCCUCCUAAGGAGAAGACUGAGCGUUCGAGACCCGUACGGAACG | ≤ 0.5
GUUCCGUUGGCGUAAUGGUAACGCGUCUCCCUCCUAAGGAGAAGACUGGGGGUUCGAGUCCCGUCCGGAACG | 0.733
